The source of these data is PMC10734015 (ACS Omega, 2023).

Experiment [1] deals with anti-mitragynine antibody. Nature of the experiment: Cross-reactivity study by CI-ELISA. It counts as binding, rabbit. The following applies: for IC50 values: CI-ELISA, compounds at 0.001–50.0 μg/mL, 4PL fit; for cross-reactivity (%): calculated from IC50 values relative to mitragynine (eq 3). The method, boiled down:
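Plates coated overnight (16 h) at 4 °C with mitragynine-OVA at 0.25 μg/mL in PBS pH 7.4, washed three times in PBS, then blocked with 5% (w/v) skimmed blocker. Rabbit polyclonal IgG raised against C22-MG-cBSA was used at 1/1000 v/v in 0.05% Tween 20 and pre-incubated with test compound before transfer to wells. Detection used goat anti-rabbit-HRP at 1/2500 v/v.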

The conditions of experiment [2]: ELISA with pre-incubation (inhibition method); cited from earlier work. On the technique in general: An ELISA detects its analyte on a solid surface through an enzyme-linked reagent.
The conditions of experiment [3]: ELISA with pre-incubation (inhibition method); cited from earlier work. The source holds these as a separate data set.

For orientation: IC50 means the point on the concentration scale where inhibition reaches its midpoint.

Values after ≈ are worked out from the molar mass of the structure shown. Read-outs that look alike come from different tables or passages of the source.

As for `COC(=O)C1=CO[C@@H](C)[C@@H]2CN3CCc4c([nH]c5ccc(OC)cc45)[C@@H]3C[C@H]12` [aricine], in experiment [1], the IC50 values came out at 9.819 and the “cross-reactivity (%)” value was 1.90%.

Take `CN(C)CCCN1c2ccccc2Sc2ccc(Cl)cc21` [chlorpromazine]: the half-maximal inhibitory concentration (IC50) in experiment [2] is 0.00058 µg/mL (≈ 0.00182 µM).

Regarding `CC1(C)C(C(=O)OC(C#N)c2cccc(Oc3ccccc3)c2)C1(C)C` (centres unmarked) [fenpropathrin], the IC50 in experiment [3] is 0.34 µg/mL (≈ 0.973 µM).

Turning to `COC(=O)[C@H]1[C@H]2C[C@@H]3c4[nH]c5cc(OC)ccc5c4CCN3C[C@H]2C[C@@H](OC(=O)c2cc(OC)c(OC)c(OC)c2)[C@@H]1OC` [reserpine], in experiment [1], the IC50 values is 9.889 and the “cross-reactivity (%)” value is reported as 1.89%.

As to corynantheidine, in experiment [1], the IC50 values was 1.854 and the “cross-reactivity (%)” value was 10.08%.
